We go through 1 molecule from ChEMBL document CHEMBL5674882, “Benzolactam-related compounds promote apoptosis of HIV-infected human cells via protein kinase C-induced HIV latency reversal” (J Biol Chem, 2019).

Calls of active or inactive are those of the source. The rule behind the calls is not given here.

The target of data set [1] is T1, Protein kinase C (PKC) (Homo sapiens) (UniProt O94806+P41743+P17252+P05129+Q05655+P05771+Q05513+Q02156+P24723+Q15139+Q04759). The data set can be described thus: (§1) Activation of PKC in human ACH-2 cells infected with latent HIV-1 assessed as reversal of HIV-1 latency by measuring increase in p24 antigen level incubated for 48 hrs by chemiluminescent enzyme immunoassay. The format is cell-based. As to conditions: ACH-2 cell line, filed as activator.

The target in data set [2] is Protein kinase C (PKC). The description is as §1. Type of data set: cell-based. As to conditions: ach-2 cell line.
For data set [3], the target named is T1, Protein kinase C (PKC) (Homo sapiens). In words: (§2) Activation of PKC in human U1 cells infected with latent HIV-1 assessed as reversal of HIV-1 latency by measuring increase in p24 antigen level incubated for 48 hrs by chemiluminescent enzyme immunoassay. Conditions: filed as activator. Type of data set: cell-based.
In data set [4] the target is Protein kinase C (PKC). Described as §2. The format is cell-based.
Data set [5] in a line: Toxicity in human U-937 cells assessed as reduction in cell viability after 48 hrs by WST8 assay. The format is cell-based. Put shortly: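 Parental, uninfected lines (A3.01 for ACH-2, U937 for U1) at 5 × 10^5 cells/ml cultured with or without drug. Viable cells read at 48 h (day 2) and expressed as % of untreated control. CC50 taken as the concentration lowering viability by 50%.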

Data set [6] addresses T1, Protein kinase C (PKC) (Homo sapiens). The data set can be described thus: Activation of PKC in human J-Lat 10.6 cells infected with latent HIV-1 assessed as reversal of HIV-1 latency by measuring increase of GFP-positive cells at 100 to 400 nM in presence of 200 nM Prostratin incubated for 24 hrs by flow cytometry. The format is cell-based. Conditions: filed as activator, dose 100-400 nM.

For data set [7] the target is unchanged. The data set can be described thus: Activation of PKC in human J-Lat 10.6 cells infected with latent HIV-1 assessed as reversal of HIV-1 latency by measuring increase of GFP-positive cells at 100 to 400 nM in presence of 500 nM GSK525762A incubated for 24 hrs by flow cytometry. The format is cell-based. As to conditions: filed as activator, dose 100-400 nM.

For data set [8] the target is unchanged. The data set can be described thus: Activation of PKC in human J-Lat 10.6 cells infected with latent HIV-1 assessed as reversal of HIV-1 latency by measuring increase of GFP-positive cells at 100 to 400 nM in presence of 1 uM SAHA incubated for 24 hrs by flow cytometry. The format is cell-based. Conditions: filed as activator, dose 100-400 nM.
For data set [9] the target is unchanged. The data set can be described thus: Synergistic activation of PKC in human U1 cells infected with latent HIV-1 assessed as reversal of HIV-1 latency by measuring increase in p24 antigen level at 50 nM incubated for 48 hrs in presence of 100 nM JQ1 by chemiluminescent enzyme immunoassay relative to compound alone. The format is cell-based. As to conditions: filed as activator. Put shortly: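 U1 cells at 5 × 10^5 cells/ml incubated 48 h with test agent alone or plus 100 nm JQ1. Supernatant p24 antigen quantified by automated immunoassay. Fold reactivation computed versus the same agent without JQ1. Mean ± S.D. of three independent experiments.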

The target is the same in data set [10]. In words: Synergistic activation of PKC in CD4+ T-cells purified from HIV-infected patient assessed as increase in transcription of HIV mRNA at 1 uM incubated for 24 hrs in presence of 1 uM JQ1 by qRT-PCR method. Type of data set: cell-based. Conditions: CD4+ T cell, filed as activator. Put shortly: (§3)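 CD4+ T-cells purified from PBMC of patients on cART for at least 5 years with plasma viral load <20 copies/ml. Cells plated at 2.5 × 10^6 cells/ml and treated 24 h, alone or with 1 μm JQ1. Intracellular HIV RNA measured by qRT-PCR against a plasmid standard curve, normalised per ng input RNA, relative to untreated cells. Synergy assessed by Bliss independence model.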

The target is the same in data set [11]. In words: Synergistic activation of PKC in CD4+ T-cells purified from HIV-infected patient assessed as increase in transcription of HIV mRNA at 5 uM incubated for 24 hrs in presence of 1 uM JQ1 by qRT-PCR method. Conditions: CD4+ T cell, filed as activator. The format is cell-based. Put shortly: as §3
For data set [12], the system named is U1. The data set can be described thus: Induction of apoptosis in human U1 cells at 1 uM incubated for 48 hrs after pre-incubated for 2 hrs with 20 uM caspase inhibitor Q-VD-Oph by propidium iodide/annexin-V staining based flow cytometry relative to compound alone control. Also noted: scale not given: the % may be the effect or the level left. Type of data set: functional. Put shortly:
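ACH-2 or U1 cells pretreated 2 h with 20 µM pan-caspase inhibitor Q-VD-Oph, then exposed to 1 µM compound for 48 h. Annexin-V/PI staining by flow cytometry; apoptotic proportions compared with and without Q-VD-Oph. Mean ± S.D.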

Data set [13] concerns U1. In words: Induction of apoptosis in human U1 cells at 1 uM incubated for 48 hrs by propidium iodide/annexin-V staining based flow cytometry. The format is functional.
Data set [14] addresses T1, Protein kinase C (PKC) (Homo sapiens). In words: Activation of PKC in CCL19-induced human CD4+ T-cells infected with latent HIV-1 assessed as reversal of HIV-1 latency by measuring increase in p24 antigen level at 1 uM incubated for 48 hrs by chemiluminescent enzyme immunoassay. The format is cell-based. Conditions: CD4+ T cell, filed as activator.
The target is the same in data set [15]. In words: Activation of PKC in human J-Lat 6.3 cells infected with latent HIV-1 assessed as reversal of HIV-1 latency by measuring increase of GFP-positive cells at 10 uM in presence of pan-PKC inhibitor Go-6983 incubated for 24 hrs by flow cytometry. The format is cell-based. Put shortly: (§4)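 J-Lat 6.3 cells pretreated 3 h with a PKC inhibitor: Gö 6983 1 µM, Gö 6976 1 µM, GF 109203X 1 µM, PKCθ/δ inhibitor 10 µM, or Rottlerin 1 µM. Then exposed to 10 µM compound for 24 h; GFP-positive cells counted by flow cytometry. Mean ± S.D.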

Data set [16] shares this target. The data set can be described thus: Activation of PKC in human J-Lat 6.3 cells infected with latent HIV-1 assessed as reversal of HIV-1 latency by measuring increase of GFP-positive cells at 10 uM in presence of PKC alpha/beta inhibitor Go-6976 incubated for 24 hrs by flow cytometry. Type of data set: cell-based. Put shortly:
as §4

The nature of data set [17]: Toxicity in human CD4+ T-cells assessed as elevation of supernatant cytokine concentrations of IL-5 incubated for 24 hrs by bead-based immunoassay. Conditions: cd4+ t cell. Put shortly: (§5)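 Purified CD4+ T-cells from healthy donors treated 24 h with 1 μm drug, 1 μm JQ1, or the combination. IL-2, IL-5, IL-6, IL-13, TNFα and IFN-γ in supernatants measured by flow-cytometry bead-based Th1/Th2 immunoassay. Run in duplicate.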

Data set [18] is described as follows: Toxicity in human CD4+ T-cells assessed as elevation of supernatant cytokine concentrations of IL-6 incubated for 24 hrs by bead-based immunoassay. As to conditions: cd4+ t cell. Put shortly: as §5
Data set [19] in a line: Toxicity in human CD4+ T-cells assessed as elevation of supernatant cytokine concentrations of IL-6 incubated for 24 hrs in presence of JQ1 by bead-based immunoassay. Conditions: cd4+ t cell. Put shortly:
as §5

The test system of the next data set is J-Lat 6.3. The data set can be described thus: Induction of apoptosis in human J-Lat 6.3 cells at 1 uM incubated for 48 hrs by propidium iodide/annexin-V staining based flow cytometry (reference value: 3.16%). Type of data set: functional.
Data set [20] in a line: Induction of apoptosis in human CEM A3.01 cells assessed as caspase-3 activation at 1 uM incubated for 24 hrs by flow cytometry. Type of data set: functional. Put shortly:
(§6)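 Cells fixed in 1% paraformaldehyde, permeabilized, stained 30 min on ice with anti-active caspase-3 mAb, and analysed by flow cytometry. Three independent experiments.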

The subject of another data set is Jurkat. In words: Induction of apoptosis in human Jurkat cells assessed as caspase-3 activation at 1 uM incubated for 24 hrs by flow cytometry. Type of data set: functional. Put shortly: as §6
Data set [21] concerns U1. In words: Induction of apoptosis in human U1 cells assessed as caspase-3 activation at 1 uM incubated for 24 hrs by flow cytometry (reference value: 1.86%). The format is functional. Put shortly:
as §6

Turning to `CCCCCCCCCCc1ccc2c(c1)N(C)[C@@H](C(C)C)C(=O)N[C@H](CO)C2`, the Activity result in data set [1] is “Dose-Dependent Effect”; in data set [3], “Dose-Dependent Effect”; with U1 [12], 20%; in the data set with U1 [13] it was 28.4%; in [17], “Toxic”; in data set [18] it was “Toxic”. Besides, the Activity result in data set [19] is recorded as “Non-Toxic”; in the data set with J-Lat 6.3, 17%; in data set [20], 2.01%; in the data set on Jurkat, 2.63%; with U1 [21] it was 7.7%. Moreover, the EC50 at Protein kinase C (PKC) [2] was found to be 0.025 µM; at Protein kinase C (PKC) [4] it was 0.034 µM. Also, the half-maximal cytotoxic concentration (CC50) at 48 h in data set [5] stood at 61.2 µM. Besides, the result in data set [6], in data set [7], in [8] and in data set [14] was Active. Also, the fold change (FC) in data set [9] is 4.5; in data set [10], 13.2; in [11] it was 13.4. For the same molecule, the result in data set [15] and in data set [16] was inactive.
